Assay outcomes from PubChem BioAssay.
DAGLB inh = blocks human DAGLB lipase activity | Q8NCG7 | HEK293T DAGLB membrane lysate, EnzChek fluorogenic substrate | hit rate 0.059% among 340,000 | inhibition, % at 5.17 µM | AID 504411; in the data active = inhibition above about 34%;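 note: 0% = enzyme with vehicle and 100% = wells lacking enzyme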
HTRA1 inhibitor = inhibitors of human serine peptidase HTRA1. Q92743. recombinant HTRA1, FP-rhodamine activity-based probe, fluorescence polarization. inhibition, % at 5.96 µM. hit rate 0.5% among 340,000; in the data active = inhibition above about 36%;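 note: 0% = enzyme with DMSO and 100% = wells lacking enzyme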
TCR CD3 inh = blocks the human TCR-CD3 interaction; inhibition, % at 9.4 µM; AID 651800; hit rate 0.37% among 360,000; TAMRA-labeled TCR probe fluorescence, biochemical; in the data active = inhibition above about 19%;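 note: recombinant mutant TCR 2C K166C tagged with TAMRA read by polarization; 0% = receptor in buffer alone and 100% = receptor with positive control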
mABHD4 FP = inhibits mouse alpha/beta hydrolase domain 4 | hit rate 0.54% among 370,000 | Q8VD66 | inhibition, % at 8.92 µM | purified mABHD4, FP-Rh probe fluorescence polarization;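 active = inhibition exceeding the mean over every tested compound plus 3 SD, cut at about 30% in these data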;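 note: 0% = plate median of compound wells and 100% = S159A mutant with DMSO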
Target sequence (Q8VD66 whole entry, looked up, the tested form may be a part): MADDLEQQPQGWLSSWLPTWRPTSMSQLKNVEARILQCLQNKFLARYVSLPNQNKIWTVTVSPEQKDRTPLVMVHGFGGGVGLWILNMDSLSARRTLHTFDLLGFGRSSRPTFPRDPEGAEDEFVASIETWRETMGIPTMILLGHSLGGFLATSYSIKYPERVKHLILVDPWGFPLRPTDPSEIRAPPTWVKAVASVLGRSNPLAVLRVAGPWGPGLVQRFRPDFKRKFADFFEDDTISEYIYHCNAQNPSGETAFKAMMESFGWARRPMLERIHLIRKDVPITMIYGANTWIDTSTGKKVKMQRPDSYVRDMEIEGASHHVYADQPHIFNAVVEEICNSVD
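Assay system: mABHD4 protein; medium: HEPES pH 7.0, NaCl, Pluronic buffer; dosing: 8.92 µM, single dose; schedule: 45 min + 60 min at 25 °C; signal: FP readout, ex 525 nm / em 598 nm; read-out: normalized percent inhibition of probe labeling; repeats: single replicate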
SIAE inh = blocks human sialic acid acetylesterase; Q9HAT2; SIAE FP-Rh probe binding, fluorescence polarization; inhibition, % at 9.66 µM; hit rate 0.69% among 370,000;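 active = inhibition above a cutoff: mean of compounds within the control limits plus 3 SD of those, cut at about 17% in these data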;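 note: 0% = plate median of compound wells and 100% = probe without SIAE protein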
SIAE inh conf = human SIAE inhibition, confirmation | shares compounds with SIAE inh | SIAE FP-Rh activity-based probe, fluorescence polarization | inhibition, % at 9.66 µM | hit rate 13% among 2,300;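 active = mean inhibition of the replicates above the hit cutoff set in the primary screen, cut at about 17% in these data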;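 note: 0% = SIAE with DMSO and probe and 100% = probe without SIAE; inhibitors lower polarization as more probe stays unbound to SIAE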
* hit, by the source's call; · = not tested or not shown. A selection: hits, their analogues and other compounds. The true share with any hit is near 1.6%.

SMILES	DAGLB inh	HTRA1 inhibitor	TCR CD3 inh	mABHD4 FP	SIAE inh	SIAE inh conf
O=C(NCCc1ccc(F)cc1)c1cc2ccccn2n1	·	·	·	-2.6	2.4	·
OC(c1ccc(CN2CCCCC2)cc1)c1ncc(-c2ccccc2)[nH]1 (stereo not drawn)	·	·	-7.0	0.9	23.5*	-0.6
C[C@@H]1CCN(C2CC2)S(=O)(=O)c2c(cccc2N2CC[C@H](O)C2)O1	·	·	·	0.3	-1.3	·
Cc1cccc(S(=O)(=O)Nc2ccc(C)c3c2OC(C)(C)C3)c1	-4.7	-8.2	-2.8	-9.6	23.7*	-6.6
COc1cccc(N2CCN(c3ncnc4c3[nH]c3ccc(F)cc34)CC2C)c1 (stereo not drawn)	2.2	-17.5	1.3	0.3	19.3*	-4.3
O=C1CCSc2cccc3cccc(c23)N1	-0.7	-8.7	2.2	5.2	-4.4	·
CC(C)(C)c1ccc(-c2nnc(SCc3ccccc3)n2Cc2ccco2)cc1	·	·	·	-8.0	13.5	·
Cc1[nH]c2ccccc2c1/C=N/NC(=S)NC(C)C	0.8	16.7	-2.3	9.6	20.0*	14.2
Cc1cc(C)cc(NC(=S)NCc2ccc3[nH]c4c(c3c2)CCCC4)c1	2.1	2.8	-9.2	3.0	17.2*	2.2
CC(=O)CC[C@@H]1CC[C@]2(CCCN(S(=O)(=O)c3ccccc3)C2)O1	·	·	·	0.5	-2.4	·
CN(CCC1CCOCC1)C(=O)CC1C(=O)NCCN1C/C=C/c1ccccc1 (stereo not drawn)	2.0	5.0	4.3	0.6	0.8	·
COc1ccc(S[C@]2(C(=O)NCC(C)C)CC(=O)N[C@@H]2c2ccc(OC)cc2)cc1	·	·	·	2.3	0.0	·
COc1c(OC(C)=O)ccc(/C=C/c2ccc3cccc(OCc4ccccc4)c3n2)c1[N+](=O)[O-]	-2.1	-7.0	-3.8	-10.7	27.5*	-16.4
COC(=O)CCCC1=CC2=CC(=O)C(C)(OC(=O)c3cccs3)C(=O)C2=CN1Cc1ccccc1 (stereo not drawn)	4.3	24.1	10.7	15.5	1.5	·
Cc1c(C)n(CCc2ccccc2)c2ncnc(NCCCO)c12	1.0	-9.7	5.8	-4.5	18.1*	5.2
CCCc1nnc(SCc2ccc(OC)cc2)n1N	0.4	-1.1	4.7	5.2	17.8*	0.7
O=C(NCc1ccc(Cl)cc1)c1cc2ccccn2n1	-2.3	-3.3	-8.2	-1.5	53.9*	3.5
CCCCOCCCNC(=O)C[C@@H]1C[C@@]2(C(=O)OC)CC(C)(C)CC=C2N(Cc2ccccc2)C1=O	·	·	1.0	-1.3	-2.5	·
COCC#Cc1ccc(CC[C@H]2O[C@H]3CC[C@@H](CO)O[C@H]3C[C@H]2n2cc(C3CC3)nn2)cc1	·	·	·	-6.4	-2.7	·
COc1cccc(NC(=S)Nc2cc(C(=O)O)ccc2N2CC3CC(C2)c2cccc(=O)n2C3)c1 (stereo not drawn)	-1.9	2.6	-2.7	6.3	18.1*	2.9
COc1ccc(OCCC(=O)Nc2ccc(S(N)(=O)=O)cc2)cc1	-2.1	-8.5	-2.4	-0.1	18.4*	-1.1
COc1ccc(C(=O)O)nc1C	-0.9	-2.3	-1.8	4.9	21.2*	6.1
Cc1ccc(NC(=O)c2ccc(NCC3CCCO3)c([N+](=O)[O-])c2)cc1Cl (stereo not drawn)	0.8	-5.7	-1.8	-0.1	72.3*	0.5
CCCCN(C(=O)C(C)N1C(=O)c2ccccc2C1=O)c1c(N)n(CCCC)c(=O)[nH]c1=O (stereo not drawn)	-0.7	-0.8	-5.3	-0.1	18.6*	-4.5
Cc1cccc(O)c1C	-1.1	-6.7	1.6	-0.7	3.1	·
SMILES	DAGLB inh	HTRA1 inhibitor	TCR CD3 inh	mABHD4 FP	SIAE inh	SIAE inh conf
O=C(c1ccc2c3n(nc2c1)-c1ccccc1CO3)N1CCCCC1	2.0	-7.7	1.3	11.6	17.4*	-1.6
CCC1(c2ccccc2)NC(=S)N(c2cccc(C)c2C)N1 (stereo not drawn)	-2.4	-3.9	-1.9	3.2	17.4*	-4.8
O=C(CNc1ccc2ccccc2c1)N/N=C/c1ccc(OC(=O)/C=C/c2ccco2)cc1	-2.0	8.4	-2.8	-6.5	21.7*	13.7
O=C(O)c1ccc(/C=N\Nc2ccc(S(=O)(=O)N3CCOCC3)cc2[N+](=O)[O-])cc1	2.0	-3.5	7.5	-15.9	-4.8	·
COc1ccc(COCC(O)CN2CCc3ccccc3C2)cc1OC (stereo not drawn)	1.4	0.3	5.2	5.9	20.4*	-1.8
COc1cc2ccccc2cc1C(=O)N1CCN(C(C)=O)CC1	-3.1	4.6	1.0	0.3	21.7*	1.6
COc1ccc(OC)c(Nc2nc(NCc3ccco3)c3ccccc3n2)c1	1.2	23.0	6.3	15.0	17.7*	10.5
CCOc1ccc(-n2cc(C(=O)NCCOC)c3cc(OC)c(OC)cc3c2=O)cc1	0.7	4.5	1.9	2.9	21.7*	-5.4
